Here are results for 9 compounds from ChEMBL document CHEMBL1765030, “Discovery and preclinical evaluation of a novel class of cytotoxic propynoic acid carbamoyl methyl amides (PACMAs)” (J Med Chem, 2011).

Data set [1] deals with UMUC3. Description: Cytotoxicity against human UM-UC-3 cells after 72 hrs by MTT assay. The class given is functional, cell-based. To be noted: UMUC3, 72 h. An outline of the steps: (§1)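 Cells were attached overnight, then continuously exposed to drug for 72 h. MTT (0.5 mg/mL final) was added for 4 h at 37 °C, formazan dissolved in DMSO, and A570 read; all in triplicate. IC50 came from log(concentration) vs % cells killed. Media: RPMI-1640 for HT29, HCT116 p53+/+ and p53−/−, and HEY; DMEM for MDA-MB-435 and UMUC3; all with 10% FBS, 37 °C, 5% CO₂.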
A general note: Formazan colour is commonly taken as a measure of viable cells.

The test system of data set [2] is HCT-116. Kind of data set: Cytotoxicity against human HCT116 cells […] after 72 hrs by MTT assay. The class given is functional, cell-based. The note with it: HCT-116, 72 h. An outline of the steps: as §1
Data set [3] relates to HEY. Kind of data set: Cytotoxicity against human HEY cells after 72 hrs by MTT assay. The class given is functional, cell-based. The method in brief: as §1
The test system of data set [4] is MDA-MB-435. Kind of data set: Cytotoxicity against human MDA-MB-435 cells at 1 uM after 24 hrs using crystal violet staining by colony formation assay. It is filed as functional, cell-based. The method in brief: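 Cells were plated at 1000 per well, attached overnight, and exposed to 1 μM for 24 h. They were then washed and grown in fresh medium for 8–10 days until colonies formed, fixed in 1% glutaraldehyde for 30 min, and stained with 2% crystal violet for 30 min. Vehicle was DMSO.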

The test system of data set [5] is HCT-116. Description: Cytotoxicity against p53 deficient human HCT116 cells […] after 72 hrs by MTT assay. It is filed as functional, cell-based. To be noted: HCT-116, 72 h. An outline of the steps: as §1
Data set [6] is described as follows: Octanol-water distribution coefficient, log P of the compound. It is filed as physicochemical.
The subject of data set [7] is MDA-MB-435. Description: Cytotoxicity against human MDA-MB-435 cells after 72 hrs by MTT assay. It is filed as functional, cell-based. To be noted: MDA-MB-435, 72 h. The method in brief: as §1
Data set [8] concerns 5637. Kind of data set: Cytotoxicity against human 5637 cells after 72 hrs by MTT assay. To be noted: Homo sapiens, 5637, 72 h. It is filed as functional, cell-based.
Data set [9] deals with NCI/ADR-RES. Kind of data set: Cytotoxicity against human NCI/ADR-RES cells after 72 hrs by MTT assay. The class given is functional, cell-based.
For data set [10], the system named is HT-29. Kind of data set: Cytotoxicity against human HT-29 cells after 72 hrs by MTT assay. The class given is functional, cell-based. To be noted: HT-29, 72 h. The method in brief:
as §1

In data set [11] the test system is MDA-MB-435. Description: Increase of mitochondrial superoxide accumulation in human MDA-MB-435 cells at IC50 to 3 times IC50 after 24 hrs by fluorescence microscopic analysis. The class given is functional, cell-based. An outline of the steps:
(§2)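 Cells were drug-treated at two concentrations for 24 h, then loaded with 5 μM MitoSOX Red for 10 min at 37 °C and washed three times in HBSS. Cells were either viewed by fluorescence microscopy or trypsinized, washed twice in HBSS and read by flow cytometry; untreated cells served as control.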

Data set [12] concerns MDA-MB-435. Description: Increase of mitochondrial superoxide accumulation in human MDA-MB-435 cells at IC50 to 3 times IC50 after 24 hrs by flow cytometry. The class given is functional, cell-based. An outline of the steps:
as §2
A general note: A flow cytometer gives signals particle by particle.

In data set [13] the test system is MDA-MB-435. Kind of data set: Increase of mitochondrial superoxide accumulation in human MDA-MB-435 cells at 1.5 uM after 24 hrs by fluorescence microscopic analysis. The class given is functional, cell-based. An outline of the steps:
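MDA-MB-435 cells (DMEM, 10% FBS, 37 °C, 5% CO₂) treated 24 h, then loaded with 5 μM MitoSOX Red mitochondrial superoxide indicator for 10 min at 37 °C; washed three times with HBSS to remove excess dye and viewed under a fluorescence microscope for mitochondrial superoxide staining pattern, compared with untreated cells.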

The test system of data set [14] is MDA-MB-435. Description: Increase of reactive oxygen species accumulation in human MDA-MB-435 cells at IC50 to 3 times IC50 after 24 hrs by fluorescence microscopic analysis. It is filed as functional, cell-based.

pIC50: −log10 of the molar value. Activity calls are given as the source filed them. The rule behind the calls is not given here. Bounds are passed on as bounds.

Usually pIC50 stands for −log10 of the IC50, conventionally taken in molar units. Broadly, the logP is a log measure of how a compound divides between an organic and an aqueous phase. Lower therefore signals a more hydrophilic compound.

On to `C#CC(=O)N(c1ccc(-n2cnnn2)c(C)c1)C(C(=O)NC1CCCC1)c1ccccc1` (stereo unspecified), for which the pIC50 is 5.11 in data set [1]; 5.14 in data set [2]; 5.72 in [3]; 5.24 in [5]; 6.22 in [7]; 6.40 in [8]. In addition, the pIC50 is 6.00 in data set [9] and 5.82 in data set [10]. Also, the result in [4] was Active. In [6], this compound gave a log partition coefficient (logP) of 3.54.
With `C#CC(=O)N(c1cc(OC)ccc1OC)C(C(=O)NC1CCCC1)c1cccs1` (stereo unspecified), the pIC50 in [1] is 5.24; in data set [2], 5.24; in data set [3], 5.82; in [5] it was 5.33; in [7] it was 6.30; in data set [8] it was 6.52. Besides, the pIC50 in data set [9] is 6.52; in data set [10] it was 5.80. Further, the result in data set [4] was Active. In data set [6], the logP came out at 2.26.
Consider `C#CC(=O)N(c1ccccc1)C(C(=O)NC1CCCCC1)c1cccs1` (stereo unspecified), for which the pIC50 in [1] was less than 4.70; in data set [2] it was 4.85; in data set [3] it was less than 5.00; in [5], less than 4.70; in data set [7] it was less than 5.00; in data set [8] it was 5.46. The pIC50 is 5.89 in data set [9] and less than 5.00 in data set [10]. Also, the result in [4], in data set [11] and in data set [12] was Active. The compound also yielded a logP in data set [6] of 3.07.
Turning to `C#CC(=O)N(c1ccc2c(c1)OCCO2)C(C(=O)NC1CCCC1)c1ccccc1` (stereo unspecified), the negative logarithm of the IC50 (pIC50) in data set [1] is less than 4.70; in [2], 4.76; in data set [3] it was 5.39; in data set [5] it was less than 4.70; in data set [7], 5.74; in data set [8], 5.72. For the same compound, the results for the pIC50 in data set [9] and in data set [10] were 6.52 and 5.49, respectively. Also, in data set [4], the result was Active. Moreover, the logP in [6] was 2.62.
As for `C#CC(=O)N(c1cc(OC)cc(OC)c1)C(C(=O)NC1CCCC1)c1ccc(OC)cc1` (stereo unspecified), the pIC50 in [1] is less than 4.70; in data set [2], 4.82; in data set [3], 5.64; in data set [5], less than 4.70; in [7], 5.62; in data set [8], 5.72. Moreover, the pIC50 is 6.52 in data set [9] and 5.68 in [10]. In addition, in data set [4], the outcome was Active. The compound further showed a logP in data set [6] of 2.33.
As to `C#CC(=O)N(Cc1ccc2c(c1)OCO2)C(C(=O)NCc1ccccc1)c1ccccc1F` (stereo unspecified), the pIC50 in [1] was less than 4.70; in data set [2], less than 5.00; in data set [3], less than 5.00; in [5], less than 4.70; in data set [7], less than 5.00; in data set [8], 5.55. Further, the pIC50 in [9] was 5.89; in data set [10], less than 5.00. For the same compound, the outcome in data set [4] was Active. In data set [6], this compound gave a logP of 3.32.
On to `CC(=O)O[C@H]1C(=O)[C@@]2(C)[C@H]([C@H](OC(=O)c3ccccc3)[C@]3(O)C[C@H](OC(=O)[C@H](O)[C@@H](NC(=O)c4ccccc4)c4ccccc4)C(C)=C1C3(C)C)[C@]1(OC(C)=O)CO[C@@H]1C[C@@H]2O` [PACLITAXEL], for which the outcome in data set [4] was Active. Moreover, the logP in data set [6] was found to be 0.54. For the same compound, in data set [13], the result was inactive.
On to `O=C(O)c1ccccc1C1c2cc(Cl)c(O)cc2Oc2cc(O)c(Cl)cc21`, for which the outcome in [14] was inactive.
As for `C#CC(=O)N(c1cccc(C(F)(F)F)c1)C(C(=O)NCc1ccccc1)c1cccs1` (stereo unspecified), the pIC50 was less than 4.70 in data set [1]; 5.05 in data set [2]; 5.15 in data set [3]; 4.79 in data set [5]; 5.38 in data set [7]; 5.92 in data set [8]. For the same compound, the pIC50 in data set [9] is 6.15; in [10], 5.14. Also, in data set [4], the outcome was Active. Besides, the logP in data set [6] was 3.86.
